IC50 data for 2 compounds are collected here from publication PMC10099454 (ACS Omega, 2023).

The conditions of test [1]: read-out: IC50 broad anticancer activity; cited from earlier work.
A further test concerns the target Topoisomerase II (Homo sapiens, UniProt P11388). The experiment in a line: Topo II inhibition assay. It counts as biochemical.
For a further test, the system named is A549. Put plainly: MTT cytotoxicity assay. It counts as cell-based. The conditions noted are these: Homo sapiens, A549, 48 h, read-out: IC50 A549. The essentials:
(§1)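 Human cancer (A549, MCF-7) and normal (MCF-10A, THLE2, WISH) lines cultured in RPMI-1640/DMEM with L-glutamine, 10% FBS and 1% penicillin-streptomycin at 37 °C, 5% CO2. […] MTT absorbance read at […]. IC50 taken from concentration-viability curves.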
On the technique in general: Tetrazolium dyes change colour on reduction, which living cells bring about.

The subject of another test is MCF-7. The experiment in a line: MTT cytotoxicity assay. It counts as cell-based. The conditions noted are these: Homo sapiens, MCF7, 48 h, read-out: IC50 MCF-7. In a few lines: as §1

Sequence of Topoisomerase II (P11388 whole entry): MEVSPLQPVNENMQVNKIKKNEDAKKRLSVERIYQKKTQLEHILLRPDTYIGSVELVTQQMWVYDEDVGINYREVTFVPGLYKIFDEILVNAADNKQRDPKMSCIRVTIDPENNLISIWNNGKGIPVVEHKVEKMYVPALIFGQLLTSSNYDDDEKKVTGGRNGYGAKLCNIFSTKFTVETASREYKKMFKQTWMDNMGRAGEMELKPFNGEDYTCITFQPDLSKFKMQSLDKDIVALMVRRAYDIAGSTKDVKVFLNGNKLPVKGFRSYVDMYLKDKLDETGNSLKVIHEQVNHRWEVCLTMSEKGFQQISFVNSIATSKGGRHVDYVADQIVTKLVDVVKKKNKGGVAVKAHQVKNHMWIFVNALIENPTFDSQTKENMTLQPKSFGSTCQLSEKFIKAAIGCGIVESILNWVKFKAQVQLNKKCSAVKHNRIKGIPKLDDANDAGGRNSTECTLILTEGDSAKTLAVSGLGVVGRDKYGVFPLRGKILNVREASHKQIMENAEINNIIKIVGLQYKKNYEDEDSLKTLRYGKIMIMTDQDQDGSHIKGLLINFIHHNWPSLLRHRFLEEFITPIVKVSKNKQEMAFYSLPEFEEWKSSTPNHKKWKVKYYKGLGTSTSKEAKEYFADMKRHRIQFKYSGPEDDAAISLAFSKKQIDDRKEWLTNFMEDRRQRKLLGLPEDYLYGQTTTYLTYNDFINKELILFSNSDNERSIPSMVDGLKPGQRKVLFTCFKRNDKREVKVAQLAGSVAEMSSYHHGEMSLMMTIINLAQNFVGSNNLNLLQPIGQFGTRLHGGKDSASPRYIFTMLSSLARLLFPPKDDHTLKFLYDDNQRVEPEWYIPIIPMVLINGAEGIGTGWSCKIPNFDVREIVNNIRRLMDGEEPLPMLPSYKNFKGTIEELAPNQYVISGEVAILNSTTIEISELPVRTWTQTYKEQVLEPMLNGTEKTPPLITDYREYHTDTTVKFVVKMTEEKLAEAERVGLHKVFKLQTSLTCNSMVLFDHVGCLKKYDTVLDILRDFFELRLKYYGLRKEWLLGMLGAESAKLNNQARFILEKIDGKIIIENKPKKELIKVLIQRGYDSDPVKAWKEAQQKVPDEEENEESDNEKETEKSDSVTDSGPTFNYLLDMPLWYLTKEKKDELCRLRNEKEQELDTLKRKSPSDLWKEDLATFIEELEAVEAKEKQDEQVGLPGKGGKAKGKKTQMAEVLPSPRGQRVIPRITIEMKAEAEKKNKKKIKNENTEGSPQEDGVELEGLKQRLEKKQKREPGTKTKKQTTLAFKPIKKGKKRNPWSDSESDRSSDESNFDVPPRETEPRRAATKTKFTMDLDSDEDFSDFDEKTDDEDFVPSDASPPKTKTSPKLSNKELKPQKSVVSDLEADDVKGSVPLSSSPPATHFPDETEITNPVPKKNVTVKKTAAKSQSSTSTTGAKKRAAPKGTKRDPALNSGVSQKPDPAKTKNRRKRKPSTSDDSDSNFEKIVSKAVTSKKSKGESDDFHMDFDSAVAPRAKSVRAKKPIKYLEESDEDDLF

For the compound `CCN1C(=O)C(=Cc2ccccc2)SC1=S` [BTR-1, 5-Benzylidene-3-ethyl rhodanine], in test [1], the IC50 is below 10 µM.
As for `CC(=O)OC[C@H]1O[C@@H](N2C(=O)/C(=C/c3ccccc3)SC2=S)[C@H](OC(C)=O)[C@@H](OC(C)=O)[C@@H]1OC(C)=O` [Compound 11a, 5-((Z)-Benzylidene)-3-(2′,3′,4′,6′-tetra-O-acetyl-β-D-glucopyranosyl)-2-thioxo-4-thiazolidinone], the values for the IC50 on Topoisomerase II, with A549 and in the test with MCF-7 were 7.6 ± 0.24 µM, 9.8 ± 0.11 µM and 3.7 ± 0.13 µM, respectively.

For orientation: IC50 means the point on the concentration scale where inhibition reaches its midpoint.
